A short description of data set [1]: folding enthalpy; higher = less favourable; fluorescence melt of hairpins on a sequencing array, two-state fit. The conditions noted are these: sodium 0.088 M. The procedure, abridged: (§1)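 Cy3 fluorescence of library hairpins on a sequenced MiSeq flow cell, with annealed Cy3 and quencher oligos, was imaged in 50 mM Na-HEPES pH 8.0, 25 mM NaCl in 2.5 °C steps up to 60 °C. Signals were normalised to pre-quench Cy3 and to control variants. Melting temperature and folding enthalpy came from bootstrapped two-state fits, inverse-variance combined over four replicates. Fitted temperatures were raised by 9.35 °C to match UV melts.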

Data set [2] can be described thus: melting temperature; fluorescence melt of hairpins on a sequencing array, two-state fit, raised by 9.35 °C to match UV melts. The conditions noted are these: sodium 0.088 M. The procedure, abridged:
as §1

We go through 37 sequences from the array DNA melting data of Ke et al. (doi:10.1101/2024.01.08.574731).

Take GCGTTGACGAAAGTCCGC (((..(((....)))))): in data set [1], the folding enthalpy is -24.1 kcal/mol. In addition, the Tm in data set [2] stood at 51.4 °C.
Take GCGTTGCCGAAAGGCCGC (((..(((....)))))): the folding enthalpy in data set [1] was -16.6 kcal/mol. In addition, in data set [2], the Tm amounted to 55.6 °C.
On the same counts, the results for GCGTTGCGAAAGCACGGC ((..(((....)))..)) are -13.6 kcal/mol and 58.9 °C.
Regarding GCGTTGCGAAAGCACTGC ((..(((....)))..)), in data set [1], the folding enthalpy is -18.2 kcal/mol. For the same sequence, the Tm in data set [2] worked out at 46.1 °C.
For GCGTTGCGAAAGCATCGC (((.(((....))).))), the folding enthalpy in data set [1] is -55.8 kcal/mol. Also, the Tm in data set [2] worked out at 61.3 °C.
On the same counts, the results for GCGTTGCGAAAGCCACGC ((((.((....)).)))) are -36.6 kcal/mol and 66.6 °C.
For GCGTTGCGAAAGCCTCGC (((..((....))..))), the folding enthalpy in data set [1] is -18.5 kcal/mol. In data set [2], the Tm was found to be 58.1 °C.
The matching figures for GCGTTGGCGAAAGCCCGC (((..(((....)))))): -18.8 kcal/mol and 57.3 °C.
The matching figures for GCGTTGGGAAACCAATGC ((.((((....)))).)): -43.2 kcal/mol and 54.3 °C.
The matching figures for GCGTTGTACGC ((((...)))): -19 kcal/mol and 65.8 °C.
For GCGTTGTGACGC ((((....)))), the folding enthalpy in data set [1] is -31.6 kcal/mol. For the same sequence, the Tm in data set [2] came out at 59 °C.
On the same counts, the results for GCGTTTAAACGC ((((....)))) are -29.4 kcal/mol and 54.7 °C.
Regarding GCGTTTCCGAAAGGACGC (((..(((....)))))), the folding enthalpy in data set [1] is -24.5 kcal/mol. For the same sequence, the Tm in data set [2] came out at 49.7 °C.
For GCGTTTCGAAAGAACCGC (((.(((....))).))), the folding enthalpy in data set [1] is -39.8 kcal/mol. Besides, in data set [2], the Tm stood at 52.4 °C.
On the same counts, the results for GCGTTTCGACGC ((((....)))) are -28.6 kcal/mol and 55.9 °C.
For GCGTTTGTACGC ((((....)))), the folding enthalpy in data set [1] was -25.4 kcal/mol. For the same sequence, in data set [2], the Tm is 54.9 °C.
On to GCGTTTTCGAAAGAACGC (((..(((....)))))), for which, in data set [1], the folding enthalpy was -32 kcal/mol. Besides, the Tm in data set [2] was 49.6 °C.
On the same counts, the results for GCTAAACGAAAGTTAAGC (((.(((....))).))) are -29.1 kcal/mol and 44.3 °C.
Regarding GCTAAATCGAAAGATAGC (((..(((....)))))), in data set [1], the folding enthalpy was -18.4 kcal/mol. In addition, the Tm in data set [2] was determined as 33.9 °C.
On the same counts, the results for GCTAACCGAAAGGTAAGC (((.(((....))).))) are -30.8 kcal/mol and 52.1 °C.
On the same counts, the results for GCTAACGAAAGTTCAAGC ((((((....)))..))) are -12.5 kcal/mol and 30.9 °C.
As for GCTAACGAAAGTTCAGC ((((((....))).))), the folding enthalpy in data set [1] is -21.8 kcal/mol. For the same sequence, in data set [2], the Tm is 39 °C.
The matching figures for GCTAACGAAAGTTGAGC ((((((....))).))): -26.1 kcal/mol and 41.5 °C.
As to GCTAACGAAAGTTTCAGC ((((((....)))..))), in data set [1], the folding enthalpy is -14.2 kcal/mol. Besides, the Tm in data set [2] worked out at 29.7 °C.
The matching figures for GCTAACGGAAACGTTAAC (.(((((....))))).): -16.1 kcal/mol and 34.8 °C.
The matching figures for GCTAACGGAAACGTTGGC ((.((((....)))).)): -36.1 kcal/mol and 52.6 °C.
Consider GCTAAGAAATTAGC (((((....))))), for which, in data set [1], the folding enthalpy was -16.8 kcal/mol. Further, the Tm in data set [2] is 39.5 °C.
As to GCTAAGCGAAAGCATCGC ((.(.((....)).).)), in data set [1], the folding enthalpy is -11.1 kcal/mol. Further, in data set [2], the Tm is 30.7 °C.
On to GCTAAGCGAAAGCCGAGC (((..((....))..))), for which the folding enthalpy in data set [1] was -19.1 kcal/mol. For the same sequence, the Tm in data set [2] is 42.2 °C.
Turning to GCTAAGCGAAAGCGTTGC ((.(.((....)).).)), in data set [1], the folding enthalpy is -20 kcal/mol. In data set [2], the Tm is 53.4 °C.
On the same counts, the results for GCTAAGCGAAAGCTTCGC ((.((((....)))).)) are -20.9 kcal/mol and 53.8 °C.
On the same counts, the results for GCTAATCGAAAGATAGC (((.(((....)))))) are -26.4 kcal/mol and 44.6 °C.
On to GCTAATCGAAAGATCAGC (((.(((....))).))), for which the folding enthalpy in data set [1] was -29.4 kcal/mol. Besides, the Tm in data set [2] was determined as 41.2 °C.
The matching figures for GCTAATGGAAACACTAGC ((((.((....)).)))): -23.9 kcal/mol and 31.2 °C.
The matching figures for GCTAATGGAAACATTGGC ((.((((....)))).)): -41.2 kcal/mol and 45.6 °C.
For GCTACCGAAAGGTAGAGC ((((((....)))..))), the folding enthalpy in data set [1] was -19.1 kcal/mol. Also, the Tm in data set [2] was found to be 53.7 °C.
The matching figures for GCTACCGAAAGGTCCAGC ((((((....)))..))): -11.4 kcal/mol and 29 °C.
